Screening data from PubChem BioAssay.
This is a sample that favours compounds with a hit; in the whole collection about 1.9% have one here.
GPR7 antagonist – antagonists of human GPR7 (neuropeptides B/W receptor 1) | P48145 | GPR7-expressing cells, fluorescence antagonist assay | inhibition, % at 4.4 µM | 290,000 compounds, 1.1% hits; in the data active = inhibition above about 16%, passing the limit was not always enough;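 note: cells stimulated with the agonist NPW; 0% = agonist with vehicle and 100% = vehicle without agonist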
Target sequence (P48145 whole entry, looked up): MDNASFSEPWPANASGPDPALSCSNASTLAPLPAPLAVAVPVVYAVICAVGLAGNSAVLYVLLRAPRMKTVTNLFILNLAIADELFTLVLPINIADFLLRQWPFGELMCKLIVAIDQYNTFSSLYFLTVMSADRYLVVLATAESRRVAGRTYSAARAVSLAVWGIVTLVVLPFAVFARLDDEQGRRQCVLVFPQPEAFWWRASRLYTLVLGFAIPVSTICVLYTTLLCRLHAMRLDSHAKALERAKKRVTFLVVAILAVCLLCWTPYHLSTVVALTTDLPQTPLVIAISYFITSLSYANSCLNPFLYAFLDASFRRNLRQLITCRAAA
NS3 helicase inh – blocks Hepatitis C virus NS3 helicase unwinding; NS3 helicase DNA unwinding, Cy5 molecular beacon fluorescence; inhibition, % at 10.9 µM; 290,000 compounds, 0.56% hits;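 active = inhibition above the mean of all tested compounds plus 3 SD, set per campaign, cut at about 35% in these data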;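 note: 0% = DMSO wells and 100% = thioflavine S control wells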
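assay system = NS3 helicase fragment of HCV | buffer or medium = MOPS pH 6.5, MgCl2, DTT, Tween20, BSA | timing = 60 min unwinding reaction at 25 °C after ATP addition | signal = Cy5 beacon fluorescence read at start and 1 h | read-out basis = % inhibition of unwinding | control set = low DMSO, high thioflavine S at 110 µM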
DNA FID counter-1 – counter-screen for HCV NS3 helicase inhibitors: DNA intercalator displacement; DNA fluorescent intercalator displacement, fluorescence; inhibition, % at 7.9 µM; 290,000 compounds, 0.17% hits;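 note: 0% = vehicle and 100% = reference compound; higher means more ethidium bromide displaced from hairpin DNA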
p-CIP stab down – lowers stability of the mouse p/CIP coactivator protein | 290,000 compounds, 0.01% hits | F442A p/CIP-EGFP cells, EGFP fluorescence, 16 h | decrease of EGFP signal, % at 10 µM | Q05BA5 | AID 1984;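 active = EGFP signal decrease of at least 30% at 10 µM or well 3 SD below plate mean, unless failing retest; inactive = the rest, including hits failing retest or dose response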
HCV core dimer – HCV core protein dimerization inhibition; 300,000 compounds, 0.33% hits; inhibition, % at 5 µM; TR-FRET GST/Flag-core106 dimerization, 1536-well;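 active = inhibition above the mean of all tested compounds plus 3 SD, set per screening campaign, cut at about 45% in these data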
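Material: GST/Flag-tagged HCV core106 proteins. Incubation: 4 h, 22.5 °C incubation. Read-out basis: inhibition (%) from 671 over 617 nm ratio. Measured by: TR-FRET, excitation 340 nm, emission 617 and 671 nm.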
NS3 helicase cf – confirmation of Hepatitis C virus NS3 helicase inhibitors. NS3 helicase DNA unwinding, Cy5 molecular beacon fluorescence. shares compounds with NS3 helicase inh. inhibition, % at 10.9 µM. 1,600 compounds, 31% hits;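 active = inhibition above the mean of all tested compounds plus 3 SD, cutoff set per campaign, cut at about 36% in these data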
DNA FID counter-2 – intercalator displacement, NS3 helicase counter-screen | shares compounds with NS3 helicase inh | DNA fluorescent intercalator displacement, fluorescence | inhibition, % at 7.9 µM | 1,600 compounds, 4% hits;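 note: 0% = vehicle and 100% = reference compound; higher means more displacement of ethidium bromide from the DNA hairpin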
FID counter DR – DNA intercalator displacement in dose response | shares compounds with NS3 helicase inh | fluorescent intercalator displacement from DNA, fluorescence | IC50, µM | 120 tested, under 10 active | AID 2172; call rule not given here
* = called active by the depositor; x = not tested or not shown. Cut-off read from the data, not from the text of the source, unless noted: active = inhibition above about 37%; inactive = the rest.

SMILES	GPR7 antagonist	NS3 helicase inh	DNA FID counter-1	p-CIP stab down	HCV core dimer	NS3 helicase cf	DNA FID counter-2	others
COc1ccc(C2=NN(C(=O)CCC(=O)O)C(c3ccc(Br)cc3)C2)cc1 (configuration not stated)	-1	38*	-29	-1	8	6	-23
COc1ccccc1C1C(C(=O)c2cc3ccccc3o2)=C(O)C(=O)N1c1cc(C)on1 (configuration not stated)	-4	32	-37	-11	-4	x	x
O=C1/C(=C\c2ccco2)SC(=S)N1C1CCS(=O)(=O)C1 (configuration not stated)	16	38*	-9	-10	2	-10	-2
COc1ccc(C2(O)C(=O)Nc3ccc(C)cc32)cc1OC (configuration not stated)	-14	16	-1	2	2	x	x
O=C(Nc1nc2c(Cl)cccc2s1)C1CC1	2	2	-1	-10	-3	x	x
CCC(C)NC(=O)CNC(=O)c1nn(-c2ccc(OC)cc2OC)c(=O)c2ccccc12 (configuration not stated)	21	13	-18	-6	-6	x	x
O=C1C(=Cc2ccc(Br)o2)C(=O)c2ccccc21	-6	45*	-14	2	9	85*	28
Cc1cccn2c(CNC3CCCc4ccccc43)c(C(=O)N3CCOCC3)nc12 (configuration not stated)	-4	-21	-8	-4	10	x	x
CC(C)C(CCNC1CCN(C)CC1)c1ccc(Cl)cc1 (configuration not stated)	33	-30	25	5	0	x	x
COc1ccccc1NC(=O)NNC(=O)CCN1CCOCC1	-15	2	0	-14	-18	x	x
COc1ccc(OC)c(NC(=O)CSc2ccc(-c3ccco3)nn2)c1	9	45*	-37	4	43	-20	-13
COc1ccc(OC)c(C2C(C(=O)c3cc4ccccc4o3)=C(O)C(=O)N2c2cc(C)on2)c1 (configuration not stated)	-1	37*	-17	1	15	80*	-6	FID counter DR=>79
COC(=O)C1=NN(C(=O)c2ccc(Cl)cc2)C(O)(c2ccccc2)C1 (configuration not stated)	7	44*	-32	2	-1	-6	-10
CCOC(=O)Nc1ccc2c(c1)N(C(=O)CN1CCN(C)CC1)c1ccccc1S2	-1	-14	12	9	-2	x	x
CC(C)c1nnc(NC(=O)CCC(=O)Nc2ccc3cn[nH]c3c2)s1	-18	2	-12	-9	-8	x	x
C#CCOCCOCCOCCNc1nc(N2CCN(C(=O)[C@H]([C@@H](C)CC)n3cc([C@@H](N)CC(C)C)nn3)CC2)nc(N2CCN(C(=O)[C@H](Cc3ccc(O)cc3)n3cc([C@@H](N)C(C)CC)nn3)CC2)n1 (some centres not stated)	-16	-69	35	-9	-19	x	x
Cc1ccc(OCC(O)CNC2CCCC2)c(C)c1 (configuration not stated)	-19	-3	6	-1	x	x	x
Cc1c(NC(=O)C(C)OC(=O)c2c3c(nc4ccccc24)CCC3)c(=O)n(-c2ccccc2)n1C (configuration not stated)	-13	39*	-24	4	14	-25	-28
COc1ccc(C2(CNC(=O)/C=C/c3ccco3)CCCC2)cc1OC	-14	38*	-45	-7	23	-1	-55
COC(=O)c1sc(N2C(=O)C(O)=C(C(=O)c3ccc(C)o3)C2c2cc(OC)ccc2OC)nc1C (configuration not stated)	8	54*	-33	-25	3	93*	-20	FID counter DR=>79
O=C(c1ccco1)[C@@H]1[C@@H]2C(=O)N(c3ccc(F)cc3)C(=O)[C@@H]2C2c3ccccc3C=CN21 (some centres not stated)	-6	43*	-4	-22	-1	3	12
CCOC(=O)c1cnc2c(ccc3ccccc32)c1NCCO	5	0	-5	-9	-4	x	x
Oc1ccc(N=Nc2cccc(Cl)c2)cc1C=Nc1ccc(N2CCOCC2)cc1	-10	19	6	-1	x	x	x
CC1CC(CN)CC(CO)C1 (configuration not stated)	-7	-1	-1	-12	2	x	x
COc1cc(/C=C2/C(=O)NN(c3ccc(F)cc3)C2=O)cc(Cl)c1O	-6	36*	-10	1	-4	34	7
SMILES	GPR7 antagonist	NS3 helicase inh	DNA FID counter-1	p-CIP stab down	HCV core dimer	NS3 helicase cf	DNA FID counter-2	others
CCc1nc(N[C@@H](Cc2c[nH]c3ccccc23)C(=O)O)c2oc3ccccc3c2n1	8	0	-26	-4	0	x	x
O=C1/C(=C/C=C/c2ccco2)SC(=S)N1NS(=O)(=O)c1ccccc1	-1	66*	1	-8	65*	73*	17
CCOc1ccc(C(=O)N2CCN(c3cnn(-c4ccccc4)c(=O)c3Cl)CC2)cc1	-5	40*	-5	-1	-25	-4	-53
Cc1ccc(-n2c(SCC(=O)O)nc3sc4c(c3c2=O)C(C)CCC4)cc1 (configuration not stated)	-16	55*	-16	-15	-9	66*	-15
Cc1nn(-c2ccccc2)c2c1C1(C(=O)N(C)c3ccccc31)C(C#N)=C(N)O2 (configuration not stated)	-3	42*	-22	1	-11	-21	-27
NC(=O)c1nsc(C(=O)N(CC(=O)NC2CCCCC2)Cc2ccc(F)cc2)c1N	-3	-10	-30	-16	-8	x	x
CC(=O)N(C)c1ccc(N=Cc2c(O)ccc3ccccc23)cc1	-2	36*	-4	-6	-2	2	7
CC(OC(=O)c1ccc(Cl)c(S(=O)(=O)N2CCCC2)c1)C(=O)NC1CCCCC1C (configuration not stated)	-15	37*	-44	-7	-20	-14	-16
CC1CCCC(C)N1C(=O)CSc1nnnn1-c1cccc2c1CCCC2 (configuration not stated)	11	-6	-32	-2	23	x	x
COc1ccc(Nc2cc(C(=O)NCCCN3CCN(C)CC3)c3ccccc3n2)c(OC)c1	3	64*	31	-5	-15	10	66*
O=C(/C=C/c1ccco1)Nc1sc2c(c1C(=O)O)CCC2	13	47*	-7	3	-6	19	19
COc1ccc(-c2nnn(CC(=O)N(Cc3ccco3)C(C(=O)NCC3CCCO3)c3ccco3)n2)cc1 (configuration not stated)	18	45*	-37	-8	6	-9	-32
CCOc1ccccc1CNS(=O)(=O)c1ccc2c(c1)oc(=O)n2C	0	2	-3	-14	-5	x	x
CCOc1ccc(N2C(=O)CC(N3CCN(c4ccc([N+](=O)[O-])cc4)CC3)C2=O)cc1 (configuration not stated)	-4	47*	-9	-8	-5	-11	-4
COc1ccc2c(c1)cc(C(=O)N/N=C/c1c(O)c(C(=O)O)cc3ccccc13)n2C	7	80*	-3	-21	16	104*	14
CCOc1ccc(-n2ccc(=O)c(C(=O)Nc3ccc(S(=O)(=O)Nc4nccs4)cc3)n2)cc1	-14	37*	-23	-1	13	-19	-2
Cc1nc(N[C@@H](Cc2c[nH]c3ccccc23)C(=O)O)c2oc3ccccc3c2n1	-4	42*	-25	5	-4	-5	-10
